Test results as given in publication PMC3561458 (Investigational new drugs, 2011).
Marks after values point to notes of the source that are not given here.

Tests used:
[1] = system: patients with advanced/metastatic solid tumors; experiment: Phase I safety: adverse events; assay type: in vivo, human
Plasma pharmacokinetics = assay type: in vivo, human; conditions: for AUC(0-t) / Cmax / Vd/F / half-life: human, plasma, oral; for Vd/F: Vz/F
Procedure, shortened: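 The test compound is given orally once daily for 7 days in 2-week cycles (S1). Plasma is sampled in cycle 1 on days 1, 2, 4, 7, 8 and 9, and in cycle 2 on days 1, 4 and 7. Cycle 1 day 1 is sampled from 30 min to 24 h after dosing and day 7 from 30 min to 96 h. Parent and metabolite are measured by validated LC-MS-MS, with calibration ranges of 0.00109–1.09 and 0.00105–1.05 μM respectively.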

CDK2/Cyclin A complex = conditions: read-out: IC50, CDK2/Cyclin A complex; cited from earlier work
CDK4 = conditions: cited from earlier work

For CNC(=O)c1nn(C)c2c1C(C)(C)Cc1cnc(Nc3ccc(N4CCN(C)CC4)cc3)nc1-2 [PHA-848125AC, N,1,4,4-tetramethyl-8-{[4-(4-methylpiperazin-1-yl)phenyl]amino}-4,5-dihydro-1H-pyrazolo [4,3-h]quinazoline-3-carboxamide], the “Neutropenia, drug-related, CTC Grade 1–4: patients” value ([1]; S2 200 mg/day N=4, all cycles) was 1, the “Tremor, drug-related, CTC Grade 1–4: patients” value ([1]; S2 200 mg/day N=4, all cycles) was 2 and the “Tremor, drug-related, CTC Grade 3–4: patients” value ([1]; S2 200 mg/day N=4, all cycles) was 1. The “Vomiting, drug-related, CTC Grade 1–4: patients” value ([1]; S2 200 mg/day N=4, all cycles) was 1, the “dose-limiting toxicities (DLTs)” value ([1]; S2 (4 days on/3 days off × 3wks q4wks), all doses) was “tremors (Grade 2–3), elevated lipase (Grade 3), increased creatinine (Grade 2), and nausea and vomiting (Grade 3)” and the “patients discontinued due to adverse events” value ([1]; S2 N=15) was 13.3 ^a %. The “blood chemistry and hematology abnormalities” value ([1]; any schedule, except lymphocytopenia) was “No significant blood chemistry and hematology abnormalities”, the “doses at which tremors and ataxia were dose-limiting” value ([1]; both schedules) was greater than 150 mg/day and the lymphocytopenia occurrence ([1]; both schedules) was “half of cases”. The on study deaths ([1]; both schedules) was “No on study deaths”, the “effects on coagulation, blood pressure, ECGs” value ([1]; in vivo) was “did not cause significant effects” and the “recommended phase II dose (RP2D)” value ([1]; oral, both schedules (S1 and S2)) was 150 mg/day. The CL/F (Plasma pharmacokinetics; S1 50 mg/day, mean±SD, n=2) was 19.7 ± 4.35 L/h, the CL/F (Plasma pharmacokinetics; S1 100 mg/day, mean±SD, n=6) was 13.7 ± 6.49 L/h and the CL/F (Plasma pharmacokinetics; S1 200 mg/day, mean±SD, n=6) was 15.2 ± 2.44 L/h. The CL/F (Plasma pharmacokinetics; S1 300 mg/day, n=1) was 7.78 L/h, the CL/F (Plasma pharmacokinetics; S2 150 mg/day, mean±SD, n=4) was 16.4 ± 6.16 L/h and the CL/F (Plasma pharmacokinetics; S2 200 mg/day, mean±SD, n=3) was 12.7 ± 1.60 L/h. The “accumulation factor after repeated administrations” value (Plasma pharmacokinetics; both schedules) was 3, the AUC(0-t) (Plasma pharmacokinetics; 50 mg/day, AUC0-24, S1 50 mg/day, Day 1, mean±SD, n=3) was 2.5 ± 0.6 µM·h and the AUC(0-t) (Plasma pharmacokinetics; 50 mg/day, AUC0-24, S1 50 mg/day, Day 7, mean±SD, n=3) was 6.8 ± 2.2 µM·h. It also gave an AUC(0-t) (Plasma pharmacokinetics; 50 mg/day, AUCt, S1 50 mg/day, Day 7, mean±SD, n=3) of 11.7 ± 5.4 µM·h, a Cmax (Plasma pharmacokinetics; 50 mg/day, S1 50 mg/day, Day 1, mean±SD, n=3) of 200 ± 100 nM and a Cmax (Plasma pharmacokinetics; 50 mg/day, S1 50 mg/day, Day 7, mean±SD, n=3) of 400 ± 200 nM. It also gave a Vd/F (Plasma pharmacokinetics; 50 mg/day, S1 50 mg/day, mean±SD, n=2) of 707 ± 39.8 L, a half-life (Plasma pharmacokinetics; 50 mg/day, t1/2,z, S1 50 mg/day, mean±SD, n=2) of 25.3 ± 4.18 h and an AUC(0-t) (Plasma pharmacokinetics; 100 mg/day, AUC0-24, S1 100 mg/day, Day 1, mean±SD, n=6) of 6 ± 2.2 µM·h. It also gave an AUC(0-t) (Plasma pharmacokinetics; 100 mg/day, AUC0-24, S1 100 mg/day, Day 7, mean±SD, n=6) of 20 ± 11 µM·h, an AUC(0-t) (Plasma pharmacokinetics; 100 mg/day, AUCt, S1 100 mg/day, Day 7, mean±SD, n=6) of 43.4 ± 26.8 µM·h and a Cmax (Plasma pharmacokinetics; 100 mg/day, S1 100 mg/day, Day 1, mean±SD, n=6) of 400 ± 100 nM. The Cmax (Plasma pharmacokinetics; 100 mg/day, S1 100 mg/day, Day 7, mean±SD, n=6) was 1200 ± 500 nM, the Vd/F (Plasma pharmacokinetics; 100 mg/day, S1 100 mg/day, mean±SD, n=6) was 840 ± 550 L and the half-life (Plasma pharmacokinetics; 100 mg/day, t1/2,z, S1 100 mg/day, mean±SD, n=6) was 42.9 ± 15.9 h. For the same compound, the AUC(0-t) (Plasma pharmacokinetics; 150 mg/day, AUC0-24, S1 150 mg/day, Day 1, mean±SD, n=6) was 8.8 ± 2.6 µM·h, the AUC(0-t) (Plasma pharmacokinetics; 150 mg/day, AUC0-24, S1 150 mg/day, Day 7, mean±SD, n=6) was 25 ± 8.6 µM·h and the AUC(0-t) (Plasma pharmacokinetics; 150 mg/day, AUC0-24, S2 150 mg/day, Day 1, mean±SD, n=4) was 7.2 ± 2.8 µM·h. The AUC(0-t) (Plasma pharmacokinetics; 150 mg/day, AUC0-24, S2 150 mg/day, Day 18, mean±SD, n=4) was 23 ± 9.5 µM·h, the AUC(0-t) (Plasma pharmacokinetics; 150 mg/day, AUCt, S1 150 mg/day, Day 7, mean±SD, n=6) was 46.5 ± 19.4 µM·h and the AUC(0-t) (Plasma pharmacokinetics; 150 mg/day, AUCt, S2 150 mg/day, Day 18, mean±SD, n=4) was 54.6 ± 25.1 µM·h. The Cmax (Plasma pharmacokinetics; 150 mg/day, S1 150 mg/day, Day 1, mean±SD, n=6) was 700 ± 200 nM, the Cmax (Plasma pharmacokinetics; 150 mg/day, S1 150 mg/day, Day 7, mean±SD, n=6) was 1500 ± 500 nM and the Cmax (Plasma pharmacokinetics; 150 mg/day, S2 150 mg/day, Day 1, mean±SD, n=4) was 400 ± 100 nM. It also gave a Cmax (Plasma pharmacokinetics; 150 mg/day, S2 150 mg/day, Day 18, mean±SD, n=4) of 1200 ± 300 nM, a Vd/F (Plasma pharmacokinetics; 150 mg/day, S2 150 mg/day, mean±SD, n=4) of 1010 ± 456 L and a half-life (Plasma pharmacokinetics; 150 mg/day, t1/2,z, S1 150 mg/day, mean±SD, n=6) of 33.1 ± 9.53 h. The half-life (Plasma pharmacokinetics; 150 mg/day, t1/2,z, S2 150 mg/day, mean±SD, n=4) was 43.1 ± 10.7 h, the AUC(0-t) (Plasma pharmacokinetics; 180 mg/day, AUC0-24, S2 180 mg/day, Day 1, mean±SD, n=4) was 7 ± 2.1 µM·h and the AUC(0-t) (Plasma pharmacokinetics; 180 mg/day, AUC0-24, S2 180 mg/day, Day 18, mean±SD, n=4) was 17 ± 8.8 µM·h. For the same compound, the AUC(0-t) (Plasma pharmacokinetics; 180 mg/day, AUCt, S2 180 mg/day, Day 18, mean±SD, n=4) was 35.1 ± 26.3 µM·h, the Cmax (Plasma pharmacokinetics; 180 mg/day, S2 180 mg/day, Day 1, mean±SD, n=4) was 500 ± 200 nM and the Cmax (Plasma pharmacokinetics; 180 mg/day, S2 180 mg/day, Day 18, mean±SD, n=4) was 1100 ± 500 nM. The half-life (Plasma pharmacokinetics; 180 mg/day, t1/2,z, S2 180 mg/day, mean±SD, n=4) was 23.5 ± 8.42 h, the AUC(0-t) (Plasma pharmacokinetics; 200 mg/day, AUC0-24, S1 200 mg/day, Day 1, mean±SD, n=6) was 9.6 ± 3.6 µM·h and the AUC(0-t) (Plasma pharmacokinetics; 200 mg/day, AUC0-24, S1 200 mg/day, Day 7, mean±SD, n=6) was 29 ± 4.5 µM·h. For the same compound, the AUC(0-t) (Plasma pharmacokinetics; 200 mg/day, AUC0-24, S2 200 mg/day, Day 1, mean±SD, n=3) was 12 ± 6.3 µM·h, the AUC(0-t) (Plasma pharmacokinetics; 200 mg/day, AUC0-24, S2 200 mg/day, Day 18, mean±SD, n=3) was 35 ± 4.6 µM·h and the AUC(0-t) (Plasma pharmacokinetics; 200 mg/day, AUCt, S1 200 mg/day, Day 7, mean±SD, n=6) was 63.5 ± 9.04 µM·h. It also gave an AUC(0-t) (Plasma pharmacokinetics; 200 mg/day, AUCt, S2 200 mg/day, Day 18, mean±SD, n=3) of 63.6 ± 17.5 µM·h, a Cmax (Plasma pharmacokinetics; 200 mg/day, S1 200 mg/day, Day 1, mean±SD, n=6) of 700 ± 300 nM and a Cmax (Plasma pharmacokinetics; 200 mg/day, S1 200 mg/day, Day 7, mean±SD, n=6) of 1700 ± 200 nM. It also gave a Cmax (Plasma pharmacokinetics; 200 mg/day, S2 200 mg/day, Day 1, mean±SD, n=3) of 1000 ± 400 nM, a Cmax (Plasma pharmacokinetics; 200 mg/day, S2 200 mg/day, Day 18, mean±SD, n=3) of 2500 ± 500 nM and a Vd/F (Plasma pharmacokinetics; 200 mg/day, S1 200 mg/day, mean±SD, n=6) of 721 ± 207 L. The Vd/F (Plasma pharmacokinetics; 200 mg/day, S2 200 mg/day, mean±SD, n=3) was 473 ± 68.4 L, the half-life (Plasma pharmacokinetics; 200 mg/day, t1/2,z, S1 200 mg/day, mean±SD, n=6) was 32.4 ± 4.79 h and the half-life (Plasma pharmacokinetics; 200 mg/day, t1/2,z, S2 200 mg/day, mean±SD, n=3) was 25.8 ± 1.46 h. The AUC(0-t) (Plasma pharmacokinetics; 300 mg/day, AUC0-24, S1 300 mg/day, Day 1, n=1) was 23 µM·h, the AUC(0-t) (Plasma pharmacokinetics; 300 mg/day, AUC0-24, S1 300 mg/day, Day 7, n=1) was 84 µM·h and the AUC(0-t) (Plasma pharmacokinetics; 300 mg/day, AUCt, S1 300 mg/day, Day 7, n=1) was 168 µM·h. It also gave a Cmax (Plasma pharmacokinetics; 300 mg/day, S1 300 mg/day, Day 1, n=1) of 1200 nM, a Cmax (Plasma pharmacokinetics; 300 mg/day, S1 300 mg/day, Day 7, n=1) of 5100 nM and a Vd/F (Plasma pharmacokinetics; 300 mg/day, S1 300 mg/day, n=1) of 348 L. The half-life (Plasma pharmacokinetics; 300 mg/day, t1/2,z, S1 300 mg/day, n=1) was 31 h, the half-life (Plasma pharmacokinetics; half-life, terminal, overall) was roughly 33 h and the oral absorption (Plasma pharmacokinetics; in vivo, po) was “good oral absorption”. The IC50 (CDK2/Cyclin A complex) was 45 nM and the “inhibitory activity towards CDK4” value (CDK4) was “inhibitory activity”.
